Reference: ChEMBL document CHEMBL3784921, “Mimicking of Arginine by Functionalized N(ω)-Carbamoylated Arginine As a New Broadly Applicable Approach to Labeled Bioactive Peptides: High Affinity Angiotensin, Neuropeptide Y, Neuropeptide FF, and Neurotensin Receptor Ligands As Examples” (J Med Chem, 2016)
*1 amine or outer side, *2 acyl side, *3 side chain or, on linkers, in order; H or OH if unused. Where a SMILES comes first, the peptide text is derived from it. Bridges are numbered along the chain shown (N, C = ends). Roman numbers before positions name the chains, in order. [ ]: non-standard residue; d: D form. X6 = CCC(=O)NCCCCNC(=O)/N=C(/N)NCCC[C@H](N[*:1])C(=O)[*:2]; X3 = NCCOCCOCCNC(=O)/N=C(\N)NCCC[C@H](N[*:1])C(=O)[*:2]; X4 = NCCOCCOCCNC(=O)/N=C(/N)NCCC[C@H](N[*:1])C(=O)[*:2]; X2 = NCCCCNC(=O)/N=C(\N)NCCC[C@H](N[*:1])C(=O)[*:2]; X7 = NCCCCNC(=O)/N=C(/N)NCCC[C@H](N[*:1])C(=O)[*:2]; Suberoyl = O=C(CCCCCCC(=O)[*:2])[*:1]

How the values were obtained:
[1] = molecular target: Neurotensin receptor type 1 (Homo sapiens, UniProt P30989); experiment: Displacement of [3H]-{Nomega-[N-(4-propanoylaminobutyl)aminocarbonyl]}Arg-Arg-ProTyr-Ile-Leu-OH Tris(hydrotrifluoroacetate) from NTSR1 in human HT-29 cells after 2 hrs by liquid scintillation counting; type: cell-based
[2] = Drug degradation in human HT-29 cells at 50 uM after 2 hrs by reversed-phase HPLC analysis; type: ADME, cell-based; settings: read-out: Drug degradation
Procedure, shortened: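 Stability tested under binding-assay conditions for up to 6 h: AT1 ligands with CHO-hAT1 cells and NTSR1 ligands with HT-29 cells. Samples analysed by reversed-phase HPLC chromatography.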

[3] = molecular target: T1, Type-1 angiotensin II receptor (Homo sapiens, UniProt P30556); experiment: Displacement of [3H]-Asp-{Nomega-[N-(4-propanoylaminobutyl)aminocarbonyl]}Arg-ValTyr-Ile-His-Pro-Phe-OH Tris(hydrotrifluoroacetate) from human AT1 receptor transfected in CHO cells co-expressing Galpha16-mtAEQ after 2 hrs by liquid scintillation counting; type: cell-based
T1 sequence (P30556 whole entry): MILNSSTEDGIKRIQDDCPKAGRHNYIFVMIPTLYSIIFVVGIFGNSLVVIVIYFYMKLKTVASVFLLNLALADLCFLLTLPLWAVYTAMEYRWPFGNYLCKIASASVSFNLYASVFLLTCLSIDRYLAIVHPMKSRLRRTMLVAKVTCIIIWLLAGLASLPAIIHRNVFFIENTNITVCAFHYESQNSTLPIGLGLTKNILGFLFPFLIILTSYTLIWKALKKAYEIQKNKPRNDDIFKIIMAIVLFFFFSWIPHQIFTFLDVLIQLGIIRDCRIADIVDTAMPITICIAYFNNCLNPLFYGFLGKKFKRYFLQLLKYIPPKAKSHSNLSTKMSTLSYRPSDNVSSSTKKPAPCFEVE

[4] = molecular target: T1, Type-1 angiotensin II receptor; experiment: Agonist activity at human AT1 receptor transfected in CHO cells co-expressing Galpha16-mtAEQ assessed as induction of intracellular Ca2+ mobilization by bioluminescence assay; type: functional, cell-based
[5] = Chemical stability of compound at 200 uM at pH 7 at 21 degC after 24 to 48 hrs by reversed-phase HPLC analysis; type: physicochemical; settings: buffer, pH 7, 200 µM
Procedure, shortened: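 Peptide incubated in phosphate buffer (PBS), pH 7.0, 21 °C, for 24 or 48 h. Remaining intact peptide assessed by reversed-phase HPLC chromatograms.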

[6] = molecular target: Neuropeptide FF receptor 2 (Homo sapiens, UniProt Q9Y5X5); experiment: Displacement of [3H]EYE from human NPFF2 receptor expressed in CHO cell membranes after 1 hr by liquid scintillation spectrophotometric counting
[7] = molecular target: Neuropeptide Y receptor type 4 (Homo sapiens, UniProt P50391); experiment: Displacement of S0586[K4]hpp from human NPY4 receptor expressed in CHO cells co-expressing Gqi5-mtAEQ by flow cytometric analysis; type: cell-based
Sequence of Neuropeptide Y receptor type 4 (P50391 whole entry): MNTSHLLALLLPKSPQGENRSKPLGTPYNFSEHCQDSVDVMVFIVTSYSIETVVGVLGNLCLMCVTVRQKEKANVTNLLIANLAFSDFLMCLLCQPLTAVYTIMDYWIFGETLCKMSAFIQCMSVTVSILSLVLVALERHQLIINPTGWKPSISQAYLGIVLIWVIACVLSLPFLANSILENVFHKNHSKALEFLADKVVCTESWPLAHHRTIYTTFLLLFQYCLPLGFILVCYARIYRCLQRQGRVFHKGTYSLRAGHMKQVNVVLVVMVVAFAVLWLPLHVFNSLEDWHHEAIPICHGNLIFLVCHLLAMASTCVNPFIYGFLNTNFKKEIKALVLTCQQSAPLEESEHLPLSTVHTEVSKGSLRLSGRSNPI

Sequence of Neurotensin receptor type 1 (P30989 whole entry): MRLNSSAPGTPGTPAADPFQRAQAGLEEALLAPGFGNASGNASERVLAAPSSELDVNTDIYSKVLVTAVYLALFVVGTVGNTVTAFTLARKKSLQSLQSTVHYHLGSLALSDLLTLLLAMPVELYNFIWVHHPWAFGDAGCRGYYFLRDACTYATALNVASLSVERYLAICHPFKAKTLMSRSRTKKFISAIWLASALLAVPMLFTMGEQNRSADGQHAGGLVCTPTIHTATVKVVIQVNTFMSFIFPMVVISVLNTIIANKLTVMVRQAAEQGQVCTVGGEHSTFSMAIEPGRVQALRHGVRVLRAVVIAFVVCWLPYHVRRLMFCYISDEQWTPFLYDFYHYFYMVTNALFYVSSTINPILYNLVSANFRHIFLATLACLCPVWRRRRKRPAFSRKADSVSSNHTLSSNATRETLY
Sequence of Neuropeptide FF receptor 2 (Q9Y5X5 whole entry): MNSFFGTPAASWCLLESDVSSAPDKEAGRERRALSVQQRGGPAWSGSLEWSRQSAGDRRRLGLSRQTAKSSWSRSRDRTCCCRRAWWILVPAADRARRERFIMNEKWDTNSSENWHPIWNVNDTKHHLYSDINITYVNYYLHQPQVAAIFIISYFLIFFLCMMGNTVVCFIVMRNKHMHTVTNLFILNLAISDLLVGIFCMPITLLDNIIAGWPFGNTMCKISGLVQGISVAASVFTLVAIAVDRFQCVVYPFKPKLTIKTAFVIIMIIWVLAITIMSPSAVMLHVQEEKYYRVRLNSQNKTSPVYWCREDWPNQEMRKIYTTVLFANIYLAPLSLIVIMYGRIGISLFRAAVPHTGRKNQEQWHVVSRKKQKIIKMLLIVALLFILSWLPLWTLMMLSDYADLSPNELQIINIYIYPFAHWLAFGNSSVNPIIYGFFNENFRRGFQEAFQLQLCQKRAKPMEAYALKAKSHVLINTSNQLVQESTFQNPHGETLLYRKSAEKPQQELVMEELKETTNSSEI

COc1cccc(OC)c1-c1cc(C(=O)NC2(C(=O)O)C3CC4CC(C3)CC2C4)nn1-c1ccc(C(=O)N(C)CCCN(C)C)cc1C(C)C (stereo not drawn)
IC50 [1]: 3.16 nM | Ki [1]: 1.1 nM

CCC(=O)NCCOCCOCCNC(=O)/N=C(\N)NCCC[C@H](N)C(=O)N[C@@H](CCCNC(=N)N)C(=O)N1CCC[C@H]1C(=O)N[C@@H](Cc1ccc(O)cc1)C(=O)N[C@H](C(=O)N[C@@H](CC(C)C)C(=O)O)[C@@H](C)CC
metabolised at 2 h, 50 µM [2]: < 5.5%

CC[C@H](C)[C@H](NC(=O)[C@H](Cc1ccc(O)cc1)NC(=O)[C@@H]1CCCN1C(=O)[C@H](CCCNC(=N)N)NC(=O)[C@@H](N)CCCNC(=N)N)C(=O)N[C@@H](CC(C)C)C(=O)O
metabolised at 2 h, 50 µM [2]: < 5.5%

CC[C@H](C)[C@H](NC(=O)[C@H](Cc1ccc(O)cc1)NC(=O)[C@@H](NC(=O)[C@H](CCCN/C(N)=N/C(=O)NCCCCN)NC(=O)[C@@H](N)CC(=O)O)C(C)C)C(=O)N[C@@H](Cc1cnc[nH]1)C(=O)N1CCC[C@H]1C(=O)N[C@@H](Cc1ccccc1)C(=O)O.O=C(O)C(F)(F)F.O=C(O)C(F)(F)F.O=C(O)C(F)(F)F.O=C(O)C(F)(F)F (H-D[X2]VYIHPF-OH)
IC50 [3]: 6.17 nM | Ki [3]: 2.1 nM | EC50 [4]: 1.4 nM | Stability [5]: Stable

CC[C@H](C)[C@H](NC(=O)[C@H](Cc1ccc(O)cc1)NC(=O)[C@@H](NC(=O)[C@H](CCCN/C(N)=N/C(=O)NCCOCCOCCN)NC(=O)[C@@H](N)CC(=O)O)C(C)C)C(=O)N[C@@H](Cc1cnc[nH]1)C(=O)N1CCC[C@H]1C(=O)N[C@@H](Cc1ccccc1)C(=O)O.O=C(O)C(F)(F)F.O=C(O)C(F)(F)F.O=C(O)C(F)(F)F.O=C(O)C(F)(F)F (H-D[X3]VYIHPF-OH)
Ki [3]: 2.8 nM | EC50 [4]: 2.1 nM | Stability [5]: Stable

CCC(=O)NCCCCNC(=O)/N=C(/N)NCCC[C@H](NC(=O)[C@H](CCC(N)=O)NC(=O)[C@@H]1CCCN1C(=O)[C@H](C)NC(=O)[C@H](C)NC(=O)[C@H](CC(C)C)NC(=O)[C@H](CO)NC(=O)[C@H](Cc1c[nH]c2ccccc12)NC(=O)[C@H](Cc1ccc(O)cc1)NC(=O)[C@@H](N)CCC(=O)O)C(=O)N[C@@H](Cc1ccccc1)C(N)=O.O=C(O)C(F)(F)F.O=C(O)C(F)(F)F (H-EYWSLAAPQ[X6]F-NH2)
Stability [5]: Stable | Ki [6]: 41 nM

CC(C)C[C@H](NC(=O)[C@H](CO)NC(=O)[C@H](Cc1c[nH]c2ccccc12)NC(=O)[C@H](Cc1ccc(O)cc1)NC(=O)[C@@H](N)CCC(=O)O)C(=O)N[C@@H](C)C(=O)N[C@@H](C)C(=O)N1CCC[C@H]1C(=O)N[C@@H](CCC(N)=O)C(=O)N[C@@H](CCCN/C(N)=N\C(=O)NCCCCN)C(=O)N[C@@H](Cc1ccccc1)C(N)=O.O=C(O)C(F)(F)F.O=C(O)C(F)(F)F.O=C(O)C(F)(F)F (H-EYWSLAAPQ[X7]F-NH2)
Stability [5]: Stable | Ki [6]: 27 nM

CC[C@H](C)[C@H](NC(=O)[C@H](Cc1ccc(O)cc1)NC(=O)[C@@H]1CCCN1C(=O)[C@H](CCCN/C(N)=N\C(=O)NCCOCCOCCN)NC(=O)[C@@H](N)CCCNC(=N)N)C(=O)N[C@@H](CC(C)C)C(=O)O (H-R[X4]PYIL-OH)
Ki [1]: 0.36 nM

CC[C@H](C)[C@H](NC(=O)[C@H](Cc1ccc(O)cc1)NC(=O)[C@@H]1CCCN1C(=O)[C@H](CCCNC(=N)N)NC(=O)[C@@H](N)CCCN/C(N)=N/C(=O)NCCOCCOCCN)C(=O)N[C@@H](CC(C)C)C(=O)O (H-[X3]RPYIL-OH)
Ki [1]: 0.26 nM

CC(C)C[C@H](NC(=O)[C@H](CCCNC(=N)N)NC(=O)[C@H](Cc1ccc(O)cc1)NC(=O)CCCCCCC(=O)N[C@@H](Cc1ccc(O)cc1)C(=O)N[C@@H](CCCNC(=N)N)C(=O)N[C@@H](CC(C)C)C(=O)N[C@@H](CCCNC(=N)N)C(=O)N[C@@H](Cc1ccc(O)cc1)C(N)=O)C(=O)N[C@@H](CCCNC(=N)N)C(=O)N[C@@H](Cc1ccc(O)cc1)C(N)=O (I: YRLRY-NH2 / II: YRLRY-NH2; linker I:N-II:N via Suberoyl)
Ki [7]: 7.4 nM
